Data as given in ChEMBL document CHEMBL1143134, “The number and distances of positive charges of polyamine side chains in a series of perylene diimides significantly influence their ability to induce G-quadruplex structures and inhibit human telomerase” (Bioorg Med Chem, 2008).
Calls of active or inactive are those of the source. The calls are words filed in the database; no cut-off is given here.

Legend:
[1] = biological target: Telomerase reverse transcriptase (Homo sapiens) (UniProt O14746); assay: Inhibition of human telomerase by TRAP assay
Procedure, shortened: (§1)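 Cell-free modified TRAP assay using TSG4 primer and HeLa cell extract in TRAP buffer (20 mM Tris-HCl pH 8.3, 1.5 mM MgCl2, 68 mM KCl, 0.05% Tween 20, 1 mM EGTA). Compounds (2–20 µM) preincubated with primer for 2 h at 30 °C before extract was added. A 130-bp internal standard controls PCR efficiency. Percent inhibition from at least three independent experiments.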

[2] = biological target: Telomerase reverse transcriptase (Homo sapiens) (UniProt O14746); assay: Inhibition of human telomerase at 2 uM by TRAP assay; procedure, shortened: as §1

Telomerase reverse transcriptase (Homo sapiens), sequence (O14746 whole entry): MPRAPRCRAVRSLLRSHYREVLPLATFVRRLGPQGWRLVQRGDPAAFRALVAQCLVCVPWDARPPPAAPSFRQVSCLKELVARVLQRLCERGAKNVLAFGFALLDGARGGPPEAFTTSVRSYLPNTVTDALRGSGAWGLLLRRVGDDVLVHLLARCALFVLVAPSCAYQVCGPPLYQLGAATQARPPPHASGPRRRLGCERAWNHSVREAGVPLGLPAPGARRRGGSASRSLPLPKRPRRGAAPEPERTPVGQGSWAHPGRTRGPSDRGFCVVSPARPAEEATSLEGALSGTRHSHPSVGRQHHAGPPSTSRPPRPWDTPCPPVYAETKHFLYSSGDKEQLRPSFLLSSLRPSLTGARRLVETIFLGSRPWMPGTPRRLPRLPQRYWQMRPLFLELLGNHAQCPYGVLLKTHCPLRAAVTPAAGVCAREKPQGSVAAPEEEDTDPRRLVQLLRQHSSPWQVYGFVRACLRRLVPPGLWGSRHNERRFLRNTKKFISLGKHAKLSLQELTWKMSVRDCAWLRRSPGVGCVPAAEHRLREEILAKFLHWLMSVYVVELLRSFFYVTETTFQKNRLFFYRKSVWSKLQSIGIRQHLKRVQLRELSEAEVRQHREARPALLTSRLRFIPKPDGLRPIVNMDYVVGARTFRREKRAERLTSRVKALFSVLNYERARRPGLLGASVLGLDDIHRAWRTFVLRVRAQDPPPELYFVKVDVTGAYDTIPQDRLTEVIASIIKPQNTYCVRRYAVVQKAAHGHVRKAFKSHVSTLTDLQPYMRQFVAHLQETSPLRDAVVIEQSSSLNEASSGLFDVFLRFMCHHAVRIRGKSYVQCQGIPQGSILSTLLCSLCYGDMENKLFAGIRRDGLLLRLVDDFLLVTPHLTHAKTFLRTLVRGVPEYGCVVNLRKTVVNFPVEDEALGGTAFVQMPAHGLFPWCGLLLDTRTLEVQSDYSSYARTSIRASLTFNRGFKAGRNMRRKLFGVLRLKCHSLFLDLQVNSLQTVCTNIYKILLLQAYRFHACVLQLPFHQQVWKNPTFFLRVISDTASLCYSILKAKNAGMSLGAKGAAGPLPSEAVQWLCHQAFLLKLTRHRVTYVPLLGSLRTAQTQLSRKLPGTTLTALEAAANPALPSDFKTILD

Row | SMILES | Activity [1] | inhibition [2] [%]
1 | CC(=O)NCCCNCCCCNCCN1C(=O)c2ccc3c4ccc5c6c(ccc(c7ccc(c2c37)C1=O)c64)C(=O)N(CCNCCCCNCCCNC(C)=O)C5=O | Active | –
2 | NCCCNCCCCNCCN1C(=O)c2ccc3c4ccc5c6c(ccc(c7ccc(c2c37)C1=O)c64)C(=O)N(CCNCCCCNCCCN)C5=O | – | 30
